Source: ChEMBL document CHEMBL3808362, “Affinity-Guided Design of Caveolin-1 Ligands for Deoligomerization” (J Med Chem, 2016)
One block for each compound: values may come before it. The source made the active and inactive calls. The calls are words filed in the database; no cut-off is given here. Peptide text beside a SMILES is read from it.

Assays:
[1] = target: T1, Caveolin-1 (Homo sapiens) (UniProt Q03135); assay: Inhibition of oligomerization of human soluble full length variant CAV at 10 uM by dynamic light scattering analysis
T1 sequence (whole entry): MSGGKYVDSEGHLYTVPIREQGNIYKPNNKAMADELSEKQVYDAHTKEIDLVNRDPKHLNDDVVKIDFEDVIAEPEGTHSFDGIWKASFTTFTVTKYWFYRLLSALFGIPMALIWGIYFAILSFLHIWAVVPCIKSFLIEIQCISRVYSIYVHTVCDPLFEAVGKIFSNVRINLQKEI
How it was run: (§1)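 Soluble full-length CAV variant (CAV(FLV)) forms oligomers spontaneously. These were incubated with peptide, and particle size was measured by dynamic light scattering as average diameter and polydispersity. For line 7, incubation was under reducing conditions to disrupt the peptide's disulfide dimerization.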

[2] = target: T1, Caveolin-1 (Homo sapiens); assay: Inhibition of oligomerization of human soluble full length variant CAV at 10 uM by dynamic light scattering analysis in presence of TCEP; how it was run: as §1
[3] = target: T1, Caveolin-1 (Homo sapiens); assay: Inhibition of oligomerization of human soluble full length variant CAV by dynamic light scattering analysis
How it was run: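 CAV(FLV) oligomers were incubated with varied peptide concentrations. Dose dependence was followed by dynamic light scattering as the diameter of separate oligomeric peaks.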

[4] = target: T1, Caveolin-1 (Homo sapiens); assay: Binding affinity to rhodamine-labeled human CAV (1 to 104 residues) expressed in Escherichia coli BL21-DE3 by SPOT screening assay
How it was run: (§2)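 Peptides synthesized on cellulose SPOT arrays with a double β-Ala linker, screened in duplicate sheets against rhodamine-labeled protein. Sheets were washed and blocked, and SPOT fluorescence was quantified as relative apparent binding. Signal from blank linker-only SPOTs was subtracted on each sheet.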

[5] = target: Albumin (Bos taurus, UniProt P02769); assay: Binding affinity to rhodamine-labeled bovine serum albumin by SPOT screening assay; type: ADME; details: cattle, isolated protein; how it was run: as §2
[6] = species on record: Homo sapiens; assay: Binding affinity to rhodamine-labeled casein (unknown origin) by SPOT screening assay; how it was run: as §2
[7] = species on record: Gallus gallus; assay: Binding affinity to rhodamine-labeled hen egg white lysozyme by SPOT screening assay; how it was run: as §2
[8] = target: T2, Caveolin-1 (Homo sapiens, UniProt Q03135); assay: Binding affinity to human CAV (1 to 104 residues) expressed in Escherichia coli BL21-DE3 by isothermal titration calorimetric analysis
T2 sequence (Q03135 whole entry): T1 sequence (whole entry)

Albumin, sequence (P02769 whole entry): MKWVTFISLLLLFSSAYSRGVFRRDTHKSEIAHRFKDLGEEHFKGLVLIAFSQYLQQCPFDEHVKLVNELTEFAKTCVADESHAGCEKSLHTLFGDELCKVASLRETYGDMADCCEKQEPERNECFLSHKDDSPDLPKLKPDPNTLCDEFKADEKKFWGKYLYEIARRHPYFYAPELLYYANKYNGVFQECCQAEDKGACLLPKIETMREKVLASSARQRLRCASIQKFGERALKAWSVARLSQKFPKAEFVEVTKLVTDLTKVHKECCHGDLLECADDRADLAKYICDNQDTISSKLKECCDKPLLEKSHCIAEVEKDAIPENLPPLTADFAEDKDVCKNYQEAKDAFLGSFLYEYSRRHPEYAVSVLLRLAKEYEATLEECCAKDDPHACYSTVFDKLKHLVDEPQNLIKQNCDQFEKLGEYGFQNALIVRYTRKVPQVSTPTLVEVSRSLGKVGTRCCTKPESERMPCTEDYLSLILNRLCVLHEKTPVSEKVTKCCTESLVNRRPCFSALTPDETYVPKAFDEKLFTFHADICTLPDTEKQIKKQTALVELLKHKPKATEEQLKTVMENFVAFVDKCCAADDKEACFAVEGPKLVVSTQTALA

inhibition [1]: Active | inhibition [2]: inactive | inhibition [3]: Dose-dependent effect | Activity [4]: Active | Activity [5]: Not Active | Activity [6]: inactive | Activity [7]: inactive
SMILES: CSCC[C@H](NC(=O)[C@H](Cc1c[nH]c2ccccc12)NC(=O)[C@H](CO)NC(=O)[C@@H](N)CS)C(=O)N[C@@H](CCCNC(=N)N)C(=O)N[C@@H](CC(C)C)C(=O)N[C@@H](CCCCN)C(=O)O (H-CSWMRLK-OH)

Activity [4]: Active
SMILES: CSCC[C@H](NC(=O)[C@H](CO)NC(=O)CNC(=O)[C@H](Cc1c[nH]c2ccccc12)NC(=O)[C@@H](N)CCCNC(=N)N)C(=O)N[C@@H](CC(C)C)C(=O)N[C@@H](CCCCN)C(=O)N[C@@H](CS)C(=O)N[C@@H](Cc1ccccc1)C(=O)O (H-RWGSMLKCF-OH)

Activity [4]: Active
SMILES: CSCC[C@H](NC(=O)[C@H](CO)NC(=O)CNC(=O)[C@H](Cc1c[nH]c2ccccc12)NC(=O)[C@H](CCCNC(=N)N)NC(=O)[C@H](CCC(=O)O)NC(=O)[C@H](CC(C)C)NC(=O)[C@H](CCC(=O)O)NC(=O)[C@H](CCSC)NC(=O)[C@H](CC(C)C)NC(=O)[C@@H](N)CCC(=O)O)C(=O)N[C@@H](CC(C)C)C(=O)N[C@@H](CCCCN)C(=O)N[C@@H](CS)C(=O)N[C@@H](Cc1ccccc1)C(=O)O (H-ELMELERWGSMLKCF-OH)

Kd [8]: ≤ 155 nM
SMILES: CC[C@H](C)[C@H](NC(=O)[C@H](CC(C)C)NC(=O)[C@H](CO)NC(=O)[C@H](Cc1cnc[nH]1)NC(=O)[C@@H](NC(=O)[C@H](CC(C)C)NC(=O)[C@H](CO)NC(=O)[C@@H](NC(=O)[C@@H](N)Cc1ccc(O)cc1)[C@@H](C)O)[C@@H](C)CC)C(=O)N[C@@H](CCC(=O)O)C(=O)N[C@@H](CCC(=O)O)C(=O)N[C@@H](CO)C(=O)N[C@@H](CCC(N)=O)C(=O)N[C@@H](CC(N)=O)C(=O)N[C@@H](CCC(N)=O)C(=O)N[C@@H](CCC(N)=O)C(=O)N[C@@H](CCC(=O)O)C(=O)N[C@@H](CCCCN)C(=O)N[C@@H](CCC(N)=O)C(=O)N[C@@H](CCC(=O)O)C(=O)N[C@@H](CCCCN)C(=O)N[C@@H](CCC(=O)O)C(=O)N[C@@H](CC(C)C)C(=O)N[C@@H](CCSC)C(=O)N[C@@H](CCC(=O)O)C(=O)N[C@@H](CC(C)C)C(=O)N[C@@H](CCC(=O)O)C(=O)N[C@@H](CCCNC(=N)N)C(=O)N[C@@H](Cc1c[nH]c2ccccc12)C(=O)NCC(=O)N[C@@H](CO)C(=O)N[C@@H](CCSC)C(=O)N[C@@H](CC(C)C)C(=O)N[C@@H](CCCCN)C(=O)N[C@@H](CS)C(=O)N[C@@H](Cc1ccccc1)C(=O)O (H-YTSLIHSLIEESQNQQEKQEKELMELERWGSMLKCF-OH)
